Laboratory results from ChEMBL document CHEMBL3525925, “In vitro studies on the oxidative metabolism of 20(s)-ginsenoside Rh2 in human, monkey, dog, rat, and mouse liver microsomes, and human liver s9” (Drug Metab Dispos, 2012).

Assays:
[1] = Drug metabolism in cynomolgus monkey liver microsomes assessed as (24S,25)-epoxydamma-rane-12,20-diol-3-beta-D-glucopyranoside formation at 10 uM after 1 hr by LC/MS analysis in presence of GSH; assay type: ADME, Macaca fascicularis
Outline: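 Male cynomolgus monkey liver microsomes (1 mg/ml) with 10 µM Rh2, 2 mM GSH and 2 mM NADPH in 100 mM potassium phosphate pH 7.4, 37°C, 60 min after 3 min preincubation; microsomes start reaction; ice-cold acetonitrile stop; no-NADPH controls; duplicates; LC/ion-trap MSn detection.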

[2] = molecular target: T1, Cytochrome P450 2B6 (Homo sapiens, UniProt P20813); assay: Drug metabolism in human recombinant CYP2B6 mediated oxidative metabolism at 10 uM; assay type: ADME; settings: recombinant enzyme
T1 sequence (P20813 whole entry): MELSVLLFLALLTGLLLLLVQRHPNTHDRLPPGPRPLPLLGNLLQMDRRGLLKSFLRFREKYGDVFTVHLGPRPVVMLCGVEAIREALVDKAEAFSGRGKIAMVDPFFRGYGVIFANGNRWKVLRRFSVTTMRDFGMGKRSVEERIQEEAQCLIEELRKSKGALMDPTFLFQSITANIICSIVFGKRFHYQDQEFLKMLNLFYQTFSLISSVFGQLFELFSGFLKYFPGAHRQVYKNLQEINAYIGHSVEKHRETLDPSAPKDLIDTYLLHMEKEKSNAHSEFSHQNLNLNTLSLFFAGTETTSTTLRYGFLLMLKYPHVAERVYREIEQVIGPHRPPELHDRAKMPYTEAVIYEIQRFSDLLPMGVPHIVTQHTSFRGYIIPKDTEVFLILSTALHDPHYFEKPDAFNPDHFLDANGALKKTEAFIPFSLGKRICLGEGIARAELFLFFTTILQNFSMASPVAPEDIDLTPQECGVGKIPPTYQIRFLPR
Outline: (§1)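 Recombinant human P450 at 50 nM incubated with 10 µM Rh2 and 2 mM NADPH in 100 mM potassium phosphate pH 7.4, 37°C, 60 min; ice-cold acetonitrile stop; duplicates; metabolites detected by LC/ion-trap MSn.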

[3] = molecular target: T2, Cytochrome P450 2A6 (Homo sapiens, UniProt P11509); assay: Drug metabolism in human recombinant CYP2A6 mediated oxidative metabolism at 10 uM; assay type: ADME; settings: recombinant enzyme; outline: as §1
T2 sequence (P11509 whole entry): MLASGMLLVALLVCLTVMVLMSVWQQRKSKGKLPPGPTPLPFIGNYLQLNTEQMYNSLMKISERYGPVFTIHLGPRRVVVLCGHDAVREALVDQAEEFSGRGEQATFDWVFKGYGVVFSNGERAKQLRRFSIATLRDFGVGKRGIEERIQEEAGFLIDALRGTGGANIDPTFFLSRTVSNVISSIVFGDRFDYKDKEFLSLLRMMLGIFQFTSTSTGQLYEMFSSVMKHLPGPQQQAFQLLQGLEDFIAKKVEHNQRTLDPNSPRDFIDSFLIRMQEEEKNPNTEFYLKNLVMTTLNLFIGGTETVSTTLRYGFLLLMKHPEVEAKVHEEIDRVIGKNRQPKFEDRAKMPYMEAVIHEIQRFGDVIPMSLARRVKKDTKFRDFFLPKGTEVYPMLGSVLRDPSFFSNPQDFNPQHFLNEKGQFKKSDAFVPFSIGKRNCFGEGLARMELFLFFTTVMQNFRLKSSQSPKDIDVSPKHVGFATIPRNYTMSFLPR

[4] = molecular target: T3, Cytochrome P450 2C8 (Homo sapiens, UniProt P10632); assay: Drug metabolism in human recombinant CYP2C8 mediated oxidative metabolism at 10 uM; assay type: ADME; settings: recombinant enzyme; outline: as §1
T3 sequence (P10632 whole entry): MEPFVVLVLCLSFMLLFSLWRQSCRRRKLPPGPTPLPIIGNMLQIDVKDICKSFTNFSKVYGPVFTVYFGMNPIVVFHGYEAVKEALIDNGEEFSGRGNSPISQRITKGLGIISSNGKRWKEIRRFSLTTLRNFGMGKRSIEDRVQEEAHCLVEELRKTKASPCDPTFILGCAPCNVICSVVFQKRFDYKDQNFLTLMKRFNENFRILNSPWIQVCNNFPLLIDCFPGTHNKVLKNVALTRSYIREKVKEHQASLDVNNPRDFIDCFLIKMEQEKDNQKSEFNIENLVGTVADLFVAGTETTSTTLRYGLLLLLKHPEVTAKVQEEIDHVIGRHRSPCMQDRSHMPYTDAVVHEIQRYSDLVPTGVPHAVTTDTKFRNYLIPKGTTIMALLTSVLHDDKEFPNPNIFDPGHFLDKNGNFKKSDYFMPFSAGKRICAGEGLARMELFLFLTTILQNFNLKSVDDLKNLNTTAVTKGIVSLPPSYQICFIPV

[5] = test system: Liver microsome; assay: Drug metabolism in human liver microsomes assessed as oxidative metabolism at 10 uM in presence of 60 uM chlormethiazole CYP2E1 inhibitor; assay type: ADME
Outline: (§2)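 Pooled human liver microsomes (1 mg/ml, mixed-gender, 50 donors), 10 µM Rh2, 2 mM NADPH and selective inhibitor in 100 mM potassium phosphate pH 7.4; 37°C, 60 min; ice-cold acetonitrile stop; uninhibited controls; duplicates; formation of M1-2, M1-3 and M1-4+M1-5 quantified by LC/ion-trap MSn.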

[6] = Drug excretion in rat bile at 50 mg/kg, po; assay type: ADME, organism-based; set-up: dose 50 mg/kg, route oral; settings: read-out: Drug excretion
[7] = Oral bioavailability in Wistar rat at 25 mg/kg; assay type: ADME, organism-based; settings: in vivo
[8] = test system: Liver microsome; assay: Drug metabolism in human liver microsomes assessed as oxidative metabolism at 10 uM in presence of 2 uM quinidine CYP2D6 inhibitor; assay type: ADME; outline: as §2
[9] = Drug metabolism in cynomolgus monkey liver microsomes assessed as (2S)-2-amino-5-((2R)-1-(carboxymethylamino)-3-((6S)-2,6-dihydroxy-6-((3S,5R,8R,9R,10R,12R,13R,14R,17S)-12-hydroxy-4,4,8,10,14-pentamethyl-3-((2R,3R,4S,5S,6R)-3,4,5-trihydroxy-6-(hydroxymethyl)tetrahydro-2H-pyran-2-yloxy)hexadecahydro-1H-cyclopenta[a]phenanthren-17-yl)-2-methylheptan-3-ylthio)-1-oxopropan-2-ylamino)-5-oxopentanoic acid formation at 10 uM by LC/MS analysis in presence of 1 uM ketoconazole; assay type: ADME, Macaca fascicularis
Outline: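 Cynomolgus monkey liver microsomes (1 mg/ml) with 2 mM GSH, 10 µM Rh2 and 1.0 µM ketoconazole preincubated 10 min before adding 2 mM NADPH; GSH conjugate measured by LC/ion-trap MSn peak area; duplicates.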

**Q.** For `CC(C)=CCC[C@](C)(O)[C@H]1CC[C@]2(C)[C@@H]1[C@H](O)C[C@@H]1[C@@]3(C)CC[C@H](O[C@@H]4O[C@H](CO)[C@@H](O)[C@H](O)[C@H]4O)C(C)(C)[C@@H]3CC[C@]12C` [GINSENOSIDE RH2], which Drug metabolism [1] is on record?
**A.** metabolite_detected

**Q.** What about the Drug metabolism [2] of the same compound?
**A.** metabolite_not_detected

**Q.** And the Drug metabolism [3]?
**A.** metabolite_not_detected

**Q.** What about the Drug metabolism [4] of the same compound?
**A.** metabolite_not_detected

**Q.** And the Drug metabolism [5]?
**A.** metabolite_detected

**Q.** And the dose excreted [6]?
**A.** < 10%

**Q.** What about the bioavailability [7] of the same compound?
**A.** 28%

**Q.** What about the Drug metabolism [8] of the same compound?
**A.** metabolite_detected

**Q.** What about the Drug metabolism [9] of the same compound?
**A.** metabolite_not_detected
